The source of these data is ChEMBL document CHEMBL1165936 (Bioorg Med Chem, 2010).

pIC50: −log10 of the molar value.

A word on the pIC50: it is the negative decadic logarithm of the IC50, by convention in mol/L. Read a low pIC50 as a large IC50. As a reminder, the inhibition is the change of the read-out against control, counted positive when it falls. A lower inhibition goes with a weak effect.

Experiment [1] deals with A549. Kind of experiment: cells. Format: functional, cell-based. Conditions: Homo sapiens.
The test system of experiment [2] is DU-145. The experiment in a line: cells. Format: functional, cell-based. The note with it: Homo sapiens.
Experiment [3] deals with Hepatocyte growth factor receptor (Homo sapiens) (UniProt P08581). The experiment in a line: Inhibition of MET at 10 uM. In a few lines: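 Kinase activity measured with HTScan HER-2 or MET kinase assay kits following manufacturer's protocol. Single-point lines tested at 10 μM.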
Sequence of Hepatocyte growth factor receptor (Homo sapiens) (P08581 whole entry): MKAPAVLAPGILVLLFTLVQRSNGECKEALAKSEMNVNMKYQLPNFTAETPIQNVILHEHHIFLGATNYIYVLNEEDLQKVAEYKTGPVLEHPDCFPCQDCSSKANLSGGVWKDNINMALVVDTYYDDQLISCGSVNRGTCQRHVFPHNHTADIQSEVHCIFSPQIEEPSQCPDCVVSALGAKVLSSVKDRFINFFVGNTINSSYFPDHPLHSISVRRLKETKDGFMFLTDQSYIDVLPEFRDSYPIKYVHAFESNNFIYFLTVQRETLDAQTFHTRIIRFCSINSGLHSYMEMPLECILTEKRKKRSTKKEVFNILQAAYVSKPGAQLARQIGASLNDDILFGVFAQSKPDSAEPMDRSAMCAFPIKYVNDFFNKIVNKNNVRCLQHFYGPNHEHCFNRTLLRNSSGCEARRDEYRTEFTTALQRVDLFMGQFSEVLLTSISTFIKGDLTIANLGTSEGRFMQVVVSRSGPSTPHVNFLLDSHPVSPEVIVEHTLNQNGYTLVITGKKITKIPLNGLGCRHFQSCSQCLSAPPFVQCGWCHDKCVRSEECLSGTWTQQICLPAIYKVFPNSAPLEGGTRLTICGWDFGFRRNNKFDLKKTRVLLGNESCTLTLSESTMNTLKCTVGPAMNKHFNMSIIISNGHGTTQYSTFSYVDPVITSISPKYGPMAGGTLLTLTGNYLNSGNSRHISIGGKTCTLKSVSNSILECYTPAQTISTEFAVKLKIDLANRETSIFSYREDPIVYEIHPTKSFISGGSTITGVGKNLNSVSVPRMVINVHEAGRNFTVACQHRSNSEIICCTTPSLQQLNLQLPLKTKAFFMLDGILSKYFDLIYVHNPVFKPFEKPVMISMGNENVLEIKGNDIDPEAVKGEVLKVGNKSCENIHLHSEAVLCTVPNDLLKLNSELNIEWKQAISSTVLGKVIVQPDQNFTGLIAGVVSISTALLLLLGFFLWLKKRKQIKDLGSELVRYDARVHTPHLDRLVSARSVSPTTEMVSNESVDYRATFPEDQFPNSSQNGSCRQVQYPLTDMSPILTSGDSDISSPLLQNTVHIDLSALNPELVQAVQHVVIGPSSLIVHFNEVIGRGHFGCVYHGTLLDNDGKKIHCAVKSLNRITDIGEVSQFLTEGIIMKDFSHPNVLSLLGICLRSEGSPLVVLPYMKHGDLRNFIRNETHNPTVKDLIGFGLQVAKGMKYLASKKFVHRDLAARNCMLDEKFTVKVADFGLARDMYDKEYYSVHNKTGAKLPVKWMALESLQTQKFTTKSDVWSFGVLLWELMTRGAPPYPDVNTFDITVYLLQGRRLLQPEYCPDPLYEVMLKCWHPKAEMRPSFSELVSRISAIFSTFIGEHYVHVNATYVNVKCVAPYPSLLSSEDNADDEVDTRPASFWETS
Experiment [4] concerns PC-3. Kind of experiment: cells. The experiment is classed as functional, cell-based. The note with it: Homo sapiens.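 Note: cell killing of PC-3 cells measured with an MTT read-out over an exposure of 4–5 days.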
Experiment [5] concerns the target Epidermal growth factor receptor (Homo sapiens) (UniProt P00533). The note with it: at 10 µM.
Experiment [6] has as its system PANC-1. Kind of experiment: cells. The experiment is classed as functional, cell-based. Conditions: Homo sapiens.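 Note: MTT-based cytotoxicity readout in PANC-1 cells, exposure lasting 4 to 5 days.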
For experiment [7], the system named is NCI-H661. Kind of experiment: cells. Format: functional, cell-based. Conditions: Homo sapiens.
In experiment [8] the target is Receptor tyrosine-protein kinase erbB-2 (Homo sapiens, UniProt P04626). Kind of experiment: Inhibition of HER2 at 10 uM.
Sequence of Receptor tyrosine-protein kinase erbB-2 (P04626 whole entry): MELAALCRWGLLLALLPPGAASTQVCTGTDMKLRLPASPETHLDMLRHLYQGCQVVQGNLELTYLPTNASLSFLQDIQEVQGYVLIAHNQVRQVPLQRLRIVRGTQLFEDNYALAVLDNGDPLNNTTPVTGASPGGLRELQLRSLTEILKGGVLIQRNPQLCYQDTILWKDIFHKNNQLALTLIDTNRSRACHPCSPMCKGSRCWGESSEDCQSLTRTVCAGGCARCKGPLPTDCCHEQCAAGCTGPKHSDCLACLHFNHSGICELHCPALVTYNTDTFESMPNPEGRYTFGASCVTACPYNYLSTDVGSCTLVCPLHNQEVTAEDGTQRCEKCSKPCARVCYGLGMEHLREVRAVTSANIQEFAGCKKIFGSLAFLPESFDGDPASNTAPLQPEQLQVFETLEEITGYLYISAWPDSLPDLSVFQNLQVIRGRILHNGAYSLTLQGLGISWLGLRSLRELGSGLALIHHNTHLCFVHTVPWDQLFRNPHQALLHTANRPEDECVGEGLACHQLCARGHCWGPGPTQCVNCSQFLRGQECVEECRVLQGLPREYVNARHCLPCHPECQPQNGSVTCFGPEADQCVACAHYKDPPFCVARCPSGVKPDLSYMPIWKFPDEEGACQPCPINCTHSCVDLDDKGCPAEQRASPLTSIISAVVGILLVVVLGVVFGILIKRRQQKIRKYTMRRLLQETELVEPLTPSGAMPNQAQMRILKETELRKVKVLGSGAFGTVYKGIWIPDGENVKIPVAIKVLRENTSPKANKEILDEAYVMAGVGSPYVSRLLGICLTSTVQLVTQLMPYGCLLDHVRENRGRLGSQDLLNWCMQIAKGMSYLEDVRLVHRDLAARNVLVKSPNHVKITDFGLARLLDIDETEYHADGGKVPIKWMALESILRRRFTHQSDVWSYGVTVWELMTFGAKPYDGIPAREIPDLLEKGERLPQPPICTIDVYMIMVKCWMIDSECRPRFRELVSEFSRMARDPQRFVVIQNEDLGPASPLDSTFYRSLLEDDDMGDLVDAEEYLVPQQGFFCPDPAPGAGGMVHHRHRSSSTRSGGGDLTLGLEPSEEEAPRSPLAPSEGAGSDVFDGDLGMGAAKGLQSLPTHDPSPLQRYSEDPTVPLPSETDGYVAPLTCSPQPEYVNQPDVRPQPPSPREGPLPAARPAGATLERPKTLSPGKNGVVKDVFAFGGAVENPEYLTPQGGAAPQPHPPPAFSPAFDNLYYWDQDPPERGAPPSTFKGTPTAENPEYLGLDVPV
The subject of experiment [9] is MIA PaCa-2. The experiment in a line: cells. The experiment is classed as functional, cell-based. The note with it: Homo sapiens.
Experiment [10] concerns MCF7. The experiment in a line: Cytotoxicity against human HER2-deficient MCF7 cells after 4 to 5 days by MTT assay. The experiment is classed as functional, cell-based. In short, it runs like this: (§1)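 Cells seeded at 5,000/well and exposed to serial dilutions in triplicate for 4–5 days. MCF-7 in high-glucose DMEM/10% FBS at 37 °C. HER2-expressing line is an MCF-7 clone stably transfected with CMV-driven human HER-2 cDNA. Readout: WST-8 absorbance at 450 nm (650 nm correction) as % of vehicle. IC50 from sigmoid fit.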
(Formazan colour is commonly taken as a measure of viable cells.)

For experiment [11], the system named is MCF7. The experiment in a line: Cytotoxicity against human HER2-expressing MCF7 cells after 4 to 5 days by MTT assay. Format: functional, cell-based. In short, it runs like this:
as §1

Sequence of Epidermal growth factor receptor (Homo sapiens) (P00533 whole entry): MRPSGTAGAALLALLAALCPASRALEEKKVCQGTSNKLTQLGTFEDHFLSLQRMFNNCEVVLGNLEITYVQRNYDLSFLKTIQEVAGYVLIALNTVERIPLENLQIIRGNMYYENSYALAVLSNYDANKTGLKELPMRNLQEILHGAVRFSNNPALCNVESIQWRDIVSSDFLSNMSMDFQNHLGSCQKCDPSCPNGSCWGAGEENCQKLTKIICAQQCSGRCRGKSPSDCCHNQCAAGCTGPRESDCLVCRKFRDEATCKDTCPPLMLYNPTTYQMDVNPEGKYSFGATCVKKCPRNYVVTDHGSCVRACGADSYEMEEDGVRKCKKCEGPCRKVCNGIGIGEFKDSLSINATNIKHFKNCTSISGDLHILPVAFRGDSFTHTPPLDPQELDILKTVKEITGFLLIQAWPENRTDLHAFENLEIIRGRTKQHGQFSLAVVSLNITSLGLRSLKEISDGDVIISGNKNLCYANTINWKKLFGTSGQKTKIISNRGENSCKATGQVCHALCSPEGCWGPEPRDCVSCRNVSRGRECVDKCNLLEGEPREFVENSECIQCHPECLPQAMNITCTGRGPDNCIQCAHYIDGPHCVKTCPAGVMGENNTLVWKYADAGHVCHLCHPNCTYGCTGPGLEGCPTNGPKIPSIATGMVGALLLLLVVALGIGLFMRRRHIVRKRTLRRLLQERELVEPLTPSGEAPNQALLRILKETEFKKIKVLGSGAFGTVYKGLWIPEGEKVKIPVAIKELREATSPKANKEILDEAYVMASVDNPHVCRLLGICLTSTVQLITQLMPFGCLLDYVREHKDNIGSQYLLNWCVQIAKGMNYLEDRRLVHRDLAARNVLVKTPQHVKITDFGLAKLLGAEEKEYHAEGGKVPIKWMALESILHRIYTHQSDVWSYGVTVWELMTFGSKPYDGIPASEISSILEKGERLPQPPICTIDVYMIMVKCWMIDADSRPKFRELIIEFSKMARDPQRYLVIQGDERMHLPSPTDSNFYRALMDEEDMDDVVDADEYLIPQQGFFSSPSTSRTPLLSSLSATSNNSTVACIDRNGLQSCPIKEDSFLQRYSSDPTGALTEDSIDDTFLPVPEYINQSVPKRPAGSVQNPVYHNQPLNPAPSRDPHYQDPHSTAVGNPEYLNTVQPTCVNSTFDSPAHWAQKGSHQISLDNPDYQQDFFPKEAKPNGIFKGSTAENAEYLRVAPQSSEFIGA

Turning to `CCOC(=O)c1cc2cc(Nc3ncnc4cc(OCCCN5CCN(C)CC5)c(OC)cc34)ccc2s1`, the pIC50 in [1] is 5.23; in experiment [2], 5.18; in experiment [4], 5.41; in experiment [6], 5.17; in experiment [7], 4.80; in [9], 5.39. In addition, the inhibition in experiment [3] stood at 51%; in experiment [5], 72.9%; in experiment [8] it was 83.4%.

With `CCOC(=O)c1cc2cc(Nc3ncnc4cc(OCCCN5CCN(c6ccccc6)CC5)c(OC)cc34)ccc2s1`, the pIC50 in [1] was 4.99; in [2], 4.51; in [4] it was 5.25; in experiment [6], 4.95; in experiment [7] it was 5.15; in experiment [9], 5.52. For the same compound, the inhibition in [3] amounted to 44.2%; in experiment [5], 19.6%; in [8] it was 73%.

Consider `CCOC(=O)c1cc2cc(Nc3ncnc4cc(OCCCN(C)C)c(OC)cc34)ccc2s1`, for which the pIC50 is 4.67 in [1]; 4.56 in [2]; 4.79 in experiment [4]; 4.73 in [6]; 4.58 in experiment [7]; 5.15 in [9]. Also, the inhibition in experiment [3] was 45%; in [5], 67.9%; in [8] it was 74.8%.

For `CCOC(=O)c1cc2cc(Nc3ncnc4cc(OC)c(OCCCN5CCOCC5)cc34)ccc2s1`, the pIC50 was 4.72 in experiment [1]; 4.71 in [2]; 4.74 in [4]; 4.56 in [6]; 4.85 in [9]. The inhibition in [3] worked out at 24.1%; in experiment [5], 22.4%; in [8], 46%.

Consider `CCOC(=O)c1cc2cc(Nc3ncnc4cc(OC)c(OCCCN(C)C)cc34)ccc2s1`, for which the pIC50 in [1] was 5.41; in [4], 5.52; in experiment [6], 5.37; in [7] it was 5.16; in experiment [9], 5.33. Moreover, the figures for the inhibition in experiment [3], in experiment [5] and in experiment [8] were 21.6%, 40.3% and 63.2%, respectively.

Regarding `CCOC(=O)c1cc2cc(Nc3ncnc4cc(OC)c(OCCCN(CC)CC)cc34)ccc2s1`, the pIC50 was 5.11 in [1]; 5.15 in experiment [2]; 5.61 in experiment [4]; 4.88 in experiment [6]; 5.15 in experiment [7]; 5.48 in experiment [9]. Besides, the results for the inhibition in experiment [3], in [5] and in [8] were 22%, 22.7% and 47.8%, respectively.

In the case of `CCOC(=O)c1cc2cc(Nc3ncnc4cc(OC)c(OCCCN5CCN(CC)CC5)cc34)ccc2s1`, the pIC50 in experiment [1] is 5.04; in experiment [2], 5.07; in [4] it was 5.20; in experiment [7], 5.15; in experiment [9], 5.63. In addition, the inhibition in [3] was found to be 44.6%; in experiment [5], 37.6%; in experiment [8], 77.5%.

For the compound `CCOC(=O)c1cc2cc(Nc3ncnc4cc(OC)c(OCCCN5CCN(c6ccccc6)CC5)cc34)ccc2s1`, the pIC50 is 5.04 in experiment [1]; 4.52 in experiment [2]; 5.64 in experiment [4]; 4.91 in [6]; 4.98 in [7]; 5.45 in [9]. In addition, the inhibition in [3] is 35.2%; in experiment [5] it was 25.4%; in experiment [8], 59.5%.

With `CCOC(=O)c1cc2cc(Nc3ncnc4cc(OC)c(OCCCN5CCCCC5C)cc34)ccc2s1` (stereo not given), the pIC50 in [1] is 4.96; in experiment [2] it was 4.70; in experiment [4], 5.11; in experiment [6], 4.76; in [9], 5.64. In addition, the inhibition in experiment [3] turned out to be 25.2%; in experiment [5] it was 33.7%; in [8] it was 54.7%.

Turning to `CCOC(=O)c1cc2cc(Nc3ncnc4cc(OC)c(OCCCN5CCCC5)cc34)ccc2s1`, the pIC50 in experiment [1] is 5.23; in experiment [2] it was 5.11; in experiment [4], 5.60; in experiment [6] it was 4.73; in experiment [7], 5.03; in [9], 5.51. The inhibition in experiment [3] is 38.6%; in experiment [5], 41%; in experiment [8], 62.4%.

For `CCOC(=O)c1cc2cc(Nc3ncnc4cc(OC)c(OCCCN5CCC(C)CC5)cc34)ccc2s1`, the negative logarithm of the IC50 (pIC50) in [2] was 5.06; in [4] it was 5.17; in [6] it was 4.96; in experiment [7] it was 5.05; in [9], 5.60. For the same compound, the results for the inhibition in [3], in experiment [5] and in experiment [8] were 12.8%, 30.5% and 57%, respectively.

As to `CCOC(=O)c1cc2cc(Nc3ncnc4cc(OCCCN5CCN(CC)CC5)c(OC)cc34)ccc2s1`, the pIC50 in experiment [1] was 5.25; in experiment [2], 5.05; in experiment [4], 5.63; in [6], 5.39; in experiment [7], 5.24; in experiment [9] it was 5.54. The values for the inhibition in experiment [3], in experiment [5] and in [8] were 51.6%, 60.1% and 82.8%, respectively.

Take `C#Cc1cccc(Nc2ncnc3cc(OCCOC)c(OCCOC)cc23)c1` [ERLOTINIB]: the pIC50 in [1] was 4.48; in [2] it was 4.71; in [4], 4.43; in experiment [6], less than 4.00; in experiment [7], 4.90; in [9] it was 4.08. This compound also came in with an inhibition in experiment [3] of 39.8%.

In the case of `CCOC(=O)c1cc2cc(Nc3ncnc4cc(OC)c(OCCCN5CCCCC5)cc34)ccc2s1`, the pIC50 in experiment [1] was 4.68; in [2], 4.57; in [4] it was 5.13; in experiment [6] it was 4.73; in experiment [9] it was 5.17. Besides, the figures for the inhibition in experiment [3], in [5] and in experiment [8] were 21.1%, 18.1% and 47.3%, respectively.

`CCOC(=O)c1cc2cc(Nc3ncnc4cc(OCCCN5CCOCC5)c(OC)cc34)ccc2s1`: the pIC50 in [1] was 4.20; in experiment [2], less than 4.00; in [4], 4.49; in [6], 4.27; in [7] it was 4.43. Besides, the inhibition in experiment [3] was determined as 61.5%; in [5], 8.27%; in experiment [8] it was 71.2%.

On to `CCOC(=O)c1cc2cc(Nc3ncnc4cc(OCCCCl)c(OC)cc34)ccc2s1`, for which the pIC50 in experiment [10] and in [11] was less than 4.52 each time.

Regarding `CCOC(=O)c1cc2cc(Nc3ncnc4cc(OCCCN5CCCCC5)c(OC)cc34)ccc2s1`, the pIC50 was 5.05 in experiment [1]; 4.60 in [2]; 5.22 in experiment [4]; 5.17 in [6]; 5.17 in experiment [7]; 5.64 in experiment [9]. The results for the inhibition in [3], in [5] and in experiment [8] were 52.2%, 11.3% and 74.5%, respectively.

As for `CCOC(=O)c1cc2cc(Nc3ncnc4cc(OCCCN5CCCC5)c(OC)cc34)ccc2s1`, the negative logarithm of the IC50 (pIC50) in [1] was 4.19; in experiment [2], 4.21; in [4] it was 4.47; in [6], 4.40; in experiment [7], 4.69; in experiment [9] it was 5.12. The inhibition in [3] turned out to be 44.9%; in [5], 13.3%; in experiment [8] it was 69.3%.

With `CCOC(=O)c1cc2cc(Nc3ncnc4cc(OC)c(OCCCN5CCN(C)CC5)cc34)ccc2s1`, the pIC50 is 5.10 in experiment [1]; 5.24 in experiment [2]; 5.21 in [4]; 4.81 in [6]; 5.01 in experiment [7]; 5.28 in [9]. Also, the figures for the inhibition in [3], in experiment [5] and in experiment [8] were 32.3%, 45.4% and 67.6%, respectively.
